{
  "source": "paper PMC4229023",
  "about": "(Biomacromolecules, 2014)",
  "key": {"[1]": {"system": "HCT-116 human colon carcinoma cell line", "assay": "MTT cytotoxicity", "type": "cell-based", "conditions": "HCT-116 cells"}, "[2]": {"system": "4T1.2 mouse breast cancer cell line", "assay": "MTT cytotoxicity", "type": "cell-based", "conditions": "4T1.2 cells"}, "PC-3 xenografts": {"system": "PC-3 xenografts", "conditions": "cited from earlier work"}, "Plasma pharmacokinetics": {"assay": "Plasma pharmacokinetics", "type": "in vivo", "conditions": "5 mg DOX/kg i.v., female BALB/c mice"}, "[3]": {"assay": "Maximum tolerated dose study", "type": "in vivo, CD-1 mice", "in_short": "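Body weight and survival were checked daily for 2 weeks. MTD was taken as the highest dose causing neither more than 15% body-weight loss nor any death within 2 weeks.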"}},
  "data": [
    {"smiles": "CC(C)=CCC/C(C)=C/CC/C(C)=C/CSc1ccccc1C(=O)O", "note": "[FTS, S-trans, trans-farnesylthiosalicylic acid]", "values": [
      {"measurement": "cytotoxicity of drug-free carriers and FTS", "setting": "[1]", "result": "inhibited the tumor cell growth in a concentration-dependent manner"},
      {"measurement": "cytotoxicity of drug-free carriers and FTS", "setting": "[2]", "result": "inhibited the tumor cell growth in a concentration-dependent manner"}
    ]},
    {"smiles": "CCCCCCCCCCCCCCCCCCN1C(=CC=CC=CC2=[N+](CCCCCCCCCCCCCCCCCC)c3ccccc3C2(C)C)C(C)(C)c2ccccc21.[O-][Cl+3]([O-])([O-])[O-]", "note": "[free DiD dye, 1,1′-dioctadecyl-3,3,3′,3′-tetramethylindodicarbocyanine perchlorate]", "values": [
      {"measurement": "tumor accumulation (NIRF imaging)", "setting": "PC-3 xenografts", "result": "No obvious tumor accumulation"}
    ]},
    {"smiles": "COc1cccc2c1C(=O)c1c(O)c3c(c(O)c1C2=O)C[C@@](O)(C(=O)CO)C[C@@H]3O[C@H]1C[C@H](N)[C@H](O)[C@H](C)O1", "note": "[DOX, Doxorubicin]", "values": [
      {"measurement": "Cmax", "setting": "Plasma pharmacokinetics", "result": 3590, "unit": "ng/mL"},
      {"measurement": "Vd", "setting": "Plasma pharmacokinetics", "result": 7.34, "unit": "L/kg"},
      {"measurement": "T1/2", "setting": "Plasma pharmacokinetics; noncompartmental", "result": 1.74, "unit": "h"},
      {"measurement": "AUC0-inf", "setting": "Plasma pharmacokinetics; plasma", "result": 3430, "unit": "ng·h/mL"},
      {"measurement": "tolerability", "setting": "[3]; 10 mg/kg DOX", "result": "well tolerated"},
      {"measurement": "decrease in the body weight", "setting": "[3]; 15 mg DOX/kg", "result": "> 15", "unit": "%"},
      {"measurement": "Animal death", "setting": "[3]; 15 mg DOX/kg i.v., n = 4, listed as free DOX", "result": "death of all treated mice"},
      {"measurement": "maximum tolerated dose (MTD)", "setting": "[3]; DOX dose, single i.v. dose, female CD-1 mice, 2 weeks", "result": "~10", "unit": "mg/kg"}
    ]}
  ]
}
